Screens (PubChem)
Runt-SMMHC FRET: inhibitors of human RUNX1 Runt domain binding to CBFb-SMMHC. Q01196+Q13951. Cerulean-Runt/Venus-CBFb-SMMHC FRET ratio 530/480, 1 h. inhibition, % at 20 µM. 220,000 compounds, 0.74% hits. AID 1434;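 active = mean inhibition across duplicate retests at 20 µM reaching about 50%, limit read from the data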;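 note: 0% = DMSO wells and 100% = wells with excess untagged CBFb-SMMHC; inhibitors lower the FRET ratio by blocking Runt binding to CBFb-SMMHC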
Hck-Nef inh: inhibitors of human Hck kinase activated by Nef | P08631 | Recombinant Hck-YEEI plus Nef, Z-Lyte FRET kinase assay | inhibition, % at 20 µM | 220,000 compounds, 0.68% hits | AID 463187;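 active = Hck-Nef kinase inhibition above about 50%, limit read from the data; inactive = inhibition below that limit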;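 note: 0% = DMSO with Hck plus Nef and 100% = Hck alone without Nef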
Target sequence (P08631 whole entry, looked up): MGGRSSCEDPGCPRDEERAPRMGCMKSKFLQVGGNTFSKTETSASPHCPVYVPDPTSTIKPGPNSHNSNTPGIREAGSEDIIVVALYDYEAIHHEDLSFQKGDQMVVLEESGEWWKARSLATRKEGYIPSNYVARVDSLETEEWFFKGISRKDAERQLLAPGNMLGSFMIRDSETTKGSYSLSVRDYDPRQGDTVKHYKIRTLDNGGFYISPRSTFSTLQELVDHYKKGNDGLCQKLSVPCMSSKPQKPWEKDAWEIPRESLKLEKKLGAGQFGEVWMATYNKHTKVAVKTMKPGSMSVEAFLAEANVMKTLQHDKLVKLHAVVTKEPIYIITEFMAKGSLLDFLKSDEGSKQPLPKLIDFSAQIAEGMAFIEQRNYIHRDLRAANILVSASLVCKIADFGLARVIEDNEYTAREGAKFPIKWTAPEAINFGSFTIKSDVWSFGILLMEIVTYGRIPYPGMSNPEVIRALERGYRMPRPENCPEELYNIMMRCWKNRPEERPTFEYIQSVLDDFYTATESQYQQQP
Runt-CBFb FRET: inhibitors of human RUNX1 Runt domain binding to CBFb; Cerulean-Runt/Venus-CBFb FRET ratio 530/480, 1 h; 220,000 compounds, 0.46% hits; Q01196+Q13951; inhibition, % at 20 µM;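 active = inhibition over about 50% at 20 µM in the single-dose screen, limit read from the data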;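 note: 0% = DMSO wells and 100% = excess unlabeled CBFb competitor control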
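Doses: 20 µM compound in 1% DMSO | Material: Cerulean-labeled Runt domain protein | Amount: Each fluorescent fusion protein 100 nM | Schedule: Two 1 h room-temperature incubations shielded from light | Measured by: FRET fluorescence | Evaluation: Loss of energy transfer signal | Controls: Unlabeled CBFb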
RanGTP-Impb inh: disruptors of Ran-importin-beta complex formation – biochemical, FRET, CFP-Ran, YFP-importin-beta, homogeneous, primary screen | 300,000 compounds, 1.1% hits | cell-free CFP-Ran/YFP-importin-beta FRET ratio | inhibition, % (concentration not given with the values) | AID 2216;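 active = more than half of the replicate wells show a fall in the fluorescence ratio signal beyond about 16%, limit read from the data, passing the limit was not always enough; inconclusive = exactly half of the replicate wells pass the set limit; inactive = fewer than half of replicates pass the limit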;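 note: 0% = DMSO wells and 100% = Ran loaded with GDP instead of GTP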
YIC counter: counter-screen for RanGTP-importin-beta inhibitors: YIC FRET probe. shares compounds with RanGTP-Impb inh. 1,000 compounds, 40% hits. IC50, µM. Purified YIC probe, intramolecular FRET ratio YFP/CFP;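 active = fitted half-maximal inhibitory concentration no more than tenfold above the top dose tested; inconclusive = flat fit with 30 to 70% activity, or poor fit; inactive = half-maximal concentration beyond tenfold above the top dose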
Numbers without * were called inactive; ! = a repeat was not active. An excerpt weighted towards active compounds, which were near 1.8% of everything screened.

Results for Cc1ccc(NC(=O)C2CCN(S(=O)(=O)c3ccc(Cl)c(C(F)(F)F)c3)CC2)nc1 ?
RanGTP-Impb inh: 20*; YIC counter: >50

Results for CCOC(=O)c1cc2c(=O)n3cccc(C)c3nc2n(Cc2cccnc2)c1=N ?
Hck-Nef inh: 32

How did CCc1ccccc1N(CC(=O)NCc1ccco1)C(=O)CCC(=O)Nc1nccs1 do in these assays?
RanGTP-Impb inh: 22*; YIC counter: >50

Results for O=C(NCCN1CCOCC1)c1cc(-c2ccc(F)cc2)nc2ccccc12 ?
RanGTP-Impb inh: 3

What do the screens show for `COC(=O)c1cc(=O)n2c(sc3ccccc32)c1C#N`?
Runt-SMMHC FRET: 88*; Hck-Nef inh: 3; Runt-CBFb FRET: 66*; RanGTP-Impb inh: 45*; YIC counter: 4.1*

What do the screens show for `O=C(Nc1cc2c(cc1Cl)OCCCO2)c1ccc(F)cc1`?
Runt-SMMHC FRET: -1; Hck-Nef inh: 4; Runt-CBFb FRET: -2; RanGTP-Impb inh: 8

What do the screens show for `CCCC(=O)C1=C(O)C(C(=O)OC)C(C)(C)CC1=NCCc1ccccc1` (stereo unspecified)?
RanGTP-Impb inh: 2

Results for Cc1ccccc1C(=O)Nc1nnc(CC(=O)N/N=C/c2ccncc2)s1 ?
Runt-SMMHC FRET: 0; Hck-Nef inh: -21; Runt-CBFb FRET: 0; RanGTP-Impb inh: -1

Results for CN(C)c1ccc(-c2cc([C@H]3[C@@H]4C=CCC[C@@]4(C)C(=O)N3Cc3ccccc3)ccc2F)cc1 ?
Runt-SMMHC FRET: 0; Hck-Nef inh: 20; Runt-CBFb FRET: 1; RanGTP-Impb inh: -3

How did COc1ccc(OCC(=O)Nc2cc(-c3nn(C)c(=O)c4ccccc34)ccc2N2CCOCC2)cc1 do in these assays?
Runt-SMMHC FRET: -1; Hck-Nef inh: 11; Runt-CBFb FRET: 2; RanGTP-Impb inh: -2

Results for Cc1ccc(Nc2cc(C)nn2-c2nc(C)cc(C)n2)cc1 ?
Runt-SMMHC FRET: -2; Hck-Nef inh: -1; Runt-CBFb FRET: -1; RanGTP-Impb inh: 24*; YIC counter: >50

Results for COc1ccc2c(c1)C(c1ccc(C)o1)=NNC(c1cccnc1)=N2 ?
Runt-SMMHC FRET: 4; Hck-Nef inh: 23; Runt-CBFb FRET: 0; RanGTP-Impb inh: 21*; YIC counter: >50

How did COc1ccccc1NS(=O)(=O)c1cc(NC(=O)c2cccs2)ccc1N1CCOCC1 do in these assays?
Runt-SMMHC FRET: 1; Hck-Nef inh: 22; Runt-CBFb FRET: 16; RanGTP-Impb inh: 1

Results for O=C(Nc1cnc2ccccc2c1)c1cccc(-n2cnnn2)c1 ?
Runt-SMMHC FRET: -9; Hck-Nef inh: 0; Runt-CBFb FRET: 2; RanGTP-Impb inh: 19*; YIC counter: >50

Results for COC(=O)[C@@H]1[C@H]2C[C@H]3c4[nH]c5ccccc5c4CCN3C[C@@H]2CC[C@@H]1O ?
RanGTP-Impb inh: 26*!; YIC counter: >50

What do the screens show for `CC(C)C(C(=O)N1CCN(C(=O)OC(C)(C)C)CC1)n1cc(-c2cn([C@@H](C)C(=O)N3CCN(C(=O)OC(C)(C)C)CC3)nn2)nn1` (stereo partly specified)?
Runt-SMMHC FRET: 1; Hck-Nef inh: 19; Runt-CBFb FRET: -4; RanGTP-Impb inh: 4

How did C=CCn1c(SCC(=O)Nc2sccc2C(N)=O)nc2ccccc2c1=O do in these assays?
Runt-SMMHC FRET: 0; Hck-Nef inh: -21; Runt-CBFb FRET: -1; RanGTP-Impb inh: 19*; YIC counter: >50

What do the screens show for `COc1ccc(NC(=O)c2cc3ccc(O)cc3o/c2=N\O)cc1`?
RanGTP-Impb inh: 28*; YIC counter: 51*

What do the screens show for `O=C(c1ccco1)N1CCN(C(=S)Nc2ccc(Br)cc2Cl)CC1`?
RanGTP-Impb inh: 6

Results for Cn1c2ccccc2c(=O)c2ccc(F)cc21 ?
RanGTP-Impb inh: 35*; YIC counter: 15*

What do the screens show for `Cc1cc(C)c2nc(N3CCOCC3)c(C#N)cc2c1`?
RanGTP-Impb inh: 24*; YIC counter: 19*

Results for CCOC(=O)c1ccccc1NC(=O)COC(=O)C(CCSC)NC(=O)COc1ccccc1 (stereo unspecified) ?
RanGTP-Impb inh: 24*; YIC counter: >50

How did Oc1c(C=Nc2ccccc2)sc2ccccc12 do in these assays?
Hck-Nef inh: 25; RanGTP-Impb inh: 16*; YIC counter: 7.6*

What do the screens show for `CCOc1ccccc1-n1c(C)cc(C=O)c1C`?
Runt-SMMHC FRET: -1; Hck-Nef inh: 2; Runt-CBFb FRET: -2; RanGTP-Impb inh: -3

How did O=c1oc2ccccc2c2c1SC(C(F)(F)F)C2 (stereo unspecified) do in these assays?
Runt-SMMHC FRET: -2; Hck-Nef inh: -1; Runt-CBFb FRET: 1; RanGTP-Impb inh: -2

How did C/C=C/C(=O)OCC(=O)Nc1ccc(SC(F)F)cc1 do in these assays?
Runt-SMMHC FRET: 2; Hck-Nef inh: 3; Runt-CBFb FRET: 2; RanGTP-Impb inh: inconclusive

How did Cc1cccc(OCC(=O)NNc2c3ccccc3nc3ccccc23)c1 do in these assays?
Runt-SMMHC FRET: 15; Hck-Nef inh: 1; Runt-CBFb FRET: 10; RanGTP-Impb inh: 33*; YIC counter: >50

How did CCOC(=O)N1CCN(c2nc(C)c3c(n2)CC(C)CC3=O)CC1 (stereo unspecified) do in these assays?
Runt-SMMHC FRET: 2; Hck-Nef inh: 0; Runt-CBFb FRET: -2

How did COc1ccccc1NC(=O)CN1CCN(CC(=O)Nc2ccc(C)c(F)c2)CC1 do in these assays?
RanGTP-Impb inh: 27*; YIC counter: >50

What do the screens show for `CCOC(=O)Cc1csc(NS(=O)(=O)c2ccc(F)cc2)n1`?
Runt-SMMHC FRET: 1; Hck-Nef inh: -1; Runt-CBFb FRET: -2; RanGTP-Impb inh: 5

Results for COc1ccc(-c2c(N)nnc3c2[nH]c2ccccc23)cc1OC ?
Runt-SMMHC FRET: 4; Hck-Nef inh: 2; Runt-CBFb FRET: 0; RanGTP-Impb inh: 27*; YIC counter: >50

How did CCn1c(SCC(=O)N(Cc2ccccc2)C2CCS(=O)(=O)C2)nc2ccccc2c1=O (stereo unspecified) do in these assays?
Runt-SMMHC FRET: 0; Hck-Nef inh: 3; Runt-CBFb FRET: -2; RanGTP-Impb inh: 20*; YIC counter: >50

What do the screens show for `Cc1ccc(OCC(=O)NNc2c3ccccc3nc3ccccc23)cc1`?
Runt-SMMHC FRET: 24; Hck-Nef inh: 12; Runt-CBFb FRET: 5; RanGTP-Impb inh: 36*; YIC counter: >50

What do the screens show for `C=CCN(C(=O)C1=NN(C2CCS(=O)(=O)C2)C(=O)CC1)c1nc(-c2ccc([N+](=O)[O-])cc2)cs1` (stereo unspecified)?
Runt-SMMHC FRET: -6; Hck-Nef inh: 18; Runt-CBFb FRET: 5; RanGTP-Impb inh: 2

Results for COc1cccc(NC2=CC(=O)CC(C)(C)C2)c1 ?
Runt-SMMHC FRET: 2; Hck-Nef inh: 0; Runt-CBFb FRET: 0; RanGTP-Impb inh: 10

How did CCc1ccc(N2CC(C(=O)Nc3cc(C)on3)CC2=O)cc1 (stereo unspecified) do in these assays?
Runt-SMMHC FRET: 0; Hck-Nef inh: 15; Runt-CBFb FRET: -1; RanGTP-Impb inh: 1

What do the screens show for `C[C@H](C(=O)NCc1ccccc1)C(=O)c1ccccc1`?
RanGTP-Impb inh: 5

Results for O=[N+]([O-])c1cccc(-c2n[nH]c(=S)n2-c2ccc(Br)cc2)c1 ?
Runt-SMMHC FRET: 13; Hck-Nef inh: 23; Runt-CBFb FRET: 1; RanGTP-Impb inh: 23*; YIC counter: >50
